Test results taken from ChEMBL document CHEMBL3992521, “Pyrimidinyl Biphenylureas: Identification of New Lead Compounds as Allosteric Modulators of the Cannabinoid Receptor CB1” (J Med Chem, 2017).
Active and inactive are the calls of the source. The rule behind the calls is not given here.

Columns and labels:
[1] = target: Cannabinoid receptor 1 (Homo sapiens) (UniProt P21554); test: Positive allosteric modulation of CB1 receptor (unknown origin) expressed in HEK293T cell membranes assessed as increase in [3H]CP55,940 binding by liquid scintillation counting method
In short: (§1)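 Membranes from HEK293T cells transiently expressing CB1 (harvested 24 h post-transfection) incubated with 0.5 nM [3H]CP55,940 and at least nine modulator concentrations (100 pM–100 µM) in TME buffer pH 7.4 with 0.2% fatty acid-free BSA; nonspecific binding with 1 µM unlabeled CP55,940; filtration. KB and cooperativity α from nonlinear regression; duplicate, ≥3 experiments, 95% confidence limits.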

[2] = target: Cannabinoid receptor 1 (Homo sapiens) (UniProt P21554); test: Allosteric modulation at CB1 receptor (unknown origin) expressed in HEK293T cell membranes assessed as inhibition of CP55,940 induced [35S]GTPgammaS binding after 1 hr by liquid scintillation counting method; format: functional
In short: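 HEK293T cells transiently transfected with CB1 (calcium phosphate), membranes harvested 24 h later; 7.5 µg membrane incubated 1 h at 30 °C with CP55,940 1 µM, 0.1 nM [35S]GTPγS, 5 µM GDP, 0.1% BSA in Tris-HCl pH 7.4/MgCl2/EGTA/NaCl buffer, varying modulator concentrations. Nonspecific binding with 10 µM unlabeled GTPγS; filtration. Expressed as % of CP55,940 signal; duplicate, ≥3 independent experiments.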

[3] = target: Cannabinoid receptor 1 (Homo sapiens) (UniProt P21554); test: Positive allosteric modulation of CB1 receptor (unknown origin) expressed in HEK293T cell membrane assessed as increase in beta-arrestin mediated ERK1/2 phosphorylation at 10 uM in presence of G-protein sensitive pertussis toxin incubated for 5 mins by Western blot method; format: cell-based
In short: (§2)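 CB1-transfected HEK293T cells carried control, β-arrestin 1 or β-arrestin 2 siRNA, or were pretreated 12 h at 37 °C with PTX 5 ng/mL. They were then washed and given allosteric modulator 10 μM alone for 5 min, with DMSO vehicle as control. ERK1/2 phosphorylation was read by Western blot of 13 µg lysate protein using phospho- and total p44/42 antibodies.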

[4] = target: Cannabinoid receptor 1 (Homo sapiens) (UniProt P21554); test: Positive allosteric modulation of CB1 receptor (unknown origin) expressed in HEK293T cell membrane assessed as ERK1/2 phosphorylation in presence of beta-arrestin1 siRNA at 10 uM incubated for 5 mins by Western blot method; format: cell-based; in short: as §2
[5] = target: Cannabinoid receptor 1 (Homo sapiens) (UniProt P21554); test: Positive allosteric modulation of CB1 receptor (unknown origin) expressed in HEK293T cell membranes assessed as increase in [3H]CP55,940 binding up to 32 uM by liquid scintillation counting method; in short: as §1

Chain of Cannabinoid receptor 1 (Homo sapiens) (P21554 whole entry): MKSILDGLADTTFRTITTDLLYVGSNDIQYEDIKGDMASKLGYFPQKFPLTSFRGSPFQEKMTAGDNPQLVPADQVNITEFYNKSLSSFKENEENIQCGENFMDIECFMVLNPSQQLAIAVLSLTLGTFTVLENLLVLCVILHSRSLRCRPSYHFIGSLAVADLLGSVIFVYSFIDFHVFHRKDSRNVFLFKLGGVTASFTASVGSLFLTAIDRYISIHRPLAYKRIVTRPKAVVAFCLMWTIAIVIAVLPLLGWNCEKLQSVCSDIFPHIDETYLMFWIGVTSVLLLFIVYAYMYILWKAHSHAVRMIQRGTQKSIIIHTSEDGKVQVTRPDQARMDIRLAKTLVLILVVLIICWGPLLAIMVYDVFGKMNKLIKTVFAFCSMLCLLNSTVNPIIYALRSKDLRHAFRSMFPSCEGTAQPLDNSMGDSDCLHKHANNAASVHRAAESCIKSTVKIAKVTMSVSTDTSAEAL

| SMILES | Kb [1] | also measured |
| --- | --- | --- |
| CCOC(=O)c1ccc(NC(=O)Nc2cccc(-c3nccc(N4CCCC4)n3)c2)cc1 | 463 nM | – |
| CN(C)c1ccnc(-c2cccc(NC(=O)Nc3cccc(F)c3)c2)n1 | 670 nM | – |
| O=C(Nc1ccc(F)cc1)Nc1cccc(-c2nccc(N3CCCC3)n2)c1 | 223 nM | – |
| O=C(Nc1ccc(Br)cc1)Nc1cccc(-c2nccc(N3CCCC3)n2)c1 | 102 nM | – |
| N#Cc1ccc(NC(=O)Nc2cccc(-c3ccnc(N4CCCC4)n3)c2)cc1 | 168 nM | inhibition [2]: Dose-dependent effect; Activity [3]: Active; Activity [4]: Active |
| O=C(Nc1ccc(Cl)cc1)Nc1cccc(-c2nccc(N3CCCC3)n2)c1 | 264 nM | inhibition [2]: Dose-dependent effect |
| COc1ccc(NC(=O)Nc2cccc(-c3nccc(N4CCCC4)n3)c2)cc1 | 1830 nM | – |
| N#Cc1ccc(NC(=O)Nc2cccc(-c3nccc(N4CCCC4)n3)c2)cc1 | 49.1 nM | inhibition [2]: Dose-dependent effect; Activity [3]: Active; Activity [4]: Active |
| N#Cc1cccc(NC(=O)Nc2cccc(-c3nccc(N4CCCC4)n3)c2)c1 | 1980 nM | – |
| O=C(Nc1ccc(O)cc1)Nc1cccc(-c2nccc(N3CCCC3)n2)c1 | – | Activity [1]: inactive; Activity [5]: inactive |
| CC(=O)c1ccc(NC(=O)Nc2cccc(-c3nccc(N4CCCC4)n3)c2)cc1 | 2110 nM | – |
| O=C(Nc1ccc(C(=O)O)cc1)Nc1cccc(-c2nccc(N3CCCC3)n2)c1 | – | Activity [1]: inactive; Activity [5]: inactive |
| O=C(Nc1ccc(Cl)cc1)Nc1cccc(-c2cccc(N3CCCC3)n2)c1 | – | inhibition [2]: Dose-dependent effect; Activity [4]: Active |

More lines, main results first:

| Kb [1] | SMILES | also measured |
| --- | --- | --- |
| 967 nM | CN(C)c1nccc(-c2cccc(NC(=O)Nc3cccc(F)c3)c2)n1 | – |
| 1120 nM | CN(C)c1nccc(-c2cccc(NC(=O)Nc3ccc(F)cc3)c2)n1 | – |
| 144 nM | CN(C)c1ccnc(-c2cccc(NC(=O)Nc3ccc(C(F)(F)F)cc3)c2)n1 | – |
| 211 nM | N#Cc1ccc(NC(=O)Nc2cccc(-c3nccc(N4CCC4)n3)c2)cc1 | – |
| 417 nM | CN(C)c1nccc(-c2cccc(NC(=O)Nc3ccc(C#N)cc3)c2)n1 | – |
| 66.4 nM | N#Cc1ccc(NC(=O)Nc2cccc(-c3nccc(N4CCCCC4)n3)c2)cc1 | – |
| 1220 nM | CN(C)c1ccnc(-c2cccc(NC(=O)Nc3ccc(F)cc3)c2)n1 | – |
| 965 nM | CN(C)c1nccc(-c2cccc(NC(=O)Nc3ccc(I)cc3)c2)n1 | – |
| 69.6 nM | CCN(CC)c1ccnc(-c2cccc(NC(=O)Nc3ccc(C#N)cc3)c2)n1 | inhibition [2]: Dose-dependent effect |
| 227 nM | O=C(Nc1ccc(Cl)cc1)Nc1cccc(-c2ccnc(N3CCCC3)n2)c1 | inhibition [2]: Dose-dependent effect |
| 196 nM | O=C(Nc1ccc(F)cc1)Nc1cccc(-c2ccnc(N3CCCC3)n2)c1 | – |
| 395 nM | O=C(Nc1ccc(Br)cc1)Nc1cccc(-c2ccnc(N3CCCC3)n2)c1 | – |
| 313 nM | CN(C)c1ccnc(-c2cccc(NC(=O)Nc3ccc(C#N)cc3)c2)n1 | – |
| 997 nM | CN(C)c1ccnc(-c2cccc(NC(=O)Nc3ccc(I)cc3)c2)n1 | – |
| 97.7 nM | N#Cc1ccc(NC(=O)Nc2cccc(-c3nccc(NC4CC4)n3)c2)cc1 | – |
| 207 nM | CCN(C)c1ccnc(-c2cccc(NC(=O)Nc3ccc(C#N)cc3)c2)n1 | – |
